According to ChEMBL document CHEMBL4017491, “Phthalazino[1,2-b]quinazolinones as p53 Activators: Cell Cycle Arrest, Apoptotic Response and Bak-Bcl-xl Complex Reorganization in Bladder Cancer Cells” (J Med Chem, 2017):
Active and inactive are the calls of the source. The calls are words filed in the database; no cut-off is given here.

Key:
[1] = tested on: T-24; assay: Antiproliferative activity against human T24 cells by MTT assay; assay type: functional, cell-based
Method in brief: (§1)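 Cell lines cultured in RPMI 1640 with 10% FBS. Viability read by MTT (5 mg/mL, 4 h at 37 °C), with formazan dissolved in DMSO and absorbance taken at 490 nm. Viability (%) = A490 treated / A490 control × 100. IC50 taken from dose-response curves, from three independent experiments each run in triplicate.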

[2] = tested on: HepG2; assay: Antiproliferative activity against human HepG2 cells by MTT assay; assay type: functional, cell-based; method in brief: as §1
[3] = tested on: NCI-H460; assay: Antiproliferative activity against human NCI-H460 cells by MTT assay; assay type: functional, cell-based; method in brief: as §1
[4] = tested on: MGC-803; assay: Antiproliferative activity against human MGC803 cells by MTT assay; assay type: functional, cell-based; method in brief: as §1
[5] = tested on: HeLa; assay: Antiproliferative activity against human HeLa cells by MTT assay; assay type: functional, cell-based; method in brief: as §1
[6] = molecular target: Cellular tumor antigen p53 (Homo sapiens) (UniProt P04637); assay: Activation of p53 in human T24 cells assessed as p53 phosphorylation after 24 hrs by Western blot analysis; assay type: cell-based
Chain of Cellular tumor antigen p53 (Homo sapiens) (P04637 whole entry, looked up): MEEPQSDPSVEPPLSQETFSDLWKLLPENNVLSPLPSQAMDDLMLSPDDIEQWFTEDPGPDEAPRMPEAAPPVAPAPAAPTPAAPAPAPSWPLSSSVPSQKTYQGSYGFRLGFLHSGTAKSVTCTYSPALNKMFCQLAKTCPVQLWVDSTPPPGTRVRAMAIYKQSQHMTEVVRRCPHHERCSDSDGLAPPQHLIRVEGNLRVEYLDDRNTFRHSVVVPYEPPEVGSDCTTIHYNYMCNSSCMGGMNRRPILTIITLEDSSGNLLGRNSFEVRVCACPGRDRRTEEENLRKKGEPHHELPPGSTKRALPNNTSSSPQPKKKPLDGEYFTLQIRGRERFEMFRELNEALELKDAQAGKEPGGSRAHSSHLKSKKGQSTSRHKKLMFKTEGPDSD
Method in brief: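 T24 cells, 3 × 10^5 per well, grown to 85−95% confluence, then exposed to 0−10 μM for 24 h. Whole-cell extracts in sample buffer run on SDS-polyacrylamide gels and transferred to nitrocellulose. Blots probed with primary antibodies and AP-linked anti-rabbit IgG, detected by ECL. Blots stripped and reprobed for β-actin as loading control.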

[7] = tested on: T-24; assay: Effect on p53 expression in human T24 cells up to 10 uM after 24 hrs by Western blot analysis; assay type: functional, cell-based
Method in brief: (§2)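 T24 cells (3 × 10^5 per well) grown to 85–95% confluence, then exposed 24 h to 0–10 μM. Whole-cell extracts run on SDS-PAGE and blotted to nitrocellulose. Probed with the indicated antibodies and AP-linked anti-rabbit IgG, with ECL detection. Blots stripped and reprobed for β-actin as loading control.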

[8] = tested on: T-24; assay: Effect on p53 protein expression in human T24 cells at 10 uM after 24 hrs by Western blot analysis; assay type: functional, cell-based; method in brief: as §2
[9] = tested on: Escherichia coli; assay: Induction of DNA damage in Escherichia coli pBR322 DNA assessed as effect on mobility rate at 5 uM after 1 hr by DNA relaxation assay
Method in brief: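 pBR322 plasmid DNA incubated 1 h with compound over 1−10 μM in 5 mM Tris-HCl, 50 mM NaCl, pH 7.2. Samples run on 1.5% agarose gel, stained with 0.5 μg·mL−1 ethidium bromide; conformation and migration rate compared with 1% DMSO plus plasmid (negative control) and ethidium bromide plus plasmid (positive control).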

[10] = tested on: HepG2; assay: Antitumor activity against human HepG2 cells xenografted in BALB/C nude mouse assessed as tumor growth inhibition at 6 mg/kg, ip administered every 2 days for 16 days relative to control; assay type: functional; conditions: read-out: TGI
Method in brief: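 Male BALB/C nude mice, 6 weeks old, given subcutaneous flank injection of 5 × 10^6 HepG2 cells; tumors of 80−200 mm3 randomized, n = 6/group. Dosing ip every other day, vehicle 5% DMSO in saline (v/v). Tumor length and width measured three times a week, volume V = lw2/2; growth inhibition expressed versus vehicle group. Body weight also recorded.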

| SMILES | IC50 [1] [µM] | IC50 [2] [µM] | IC50 [3] [µM] | IC50 [4] [µM] | IC50 [5] [µM] | Activity [6] | Activity [7] | Activity [8] | Activity [9] | inhibition in vivo at 6 mg/kg [10] [%] |
| --- | --- | --- | --- | --- | --- | --- | --- | --- | --- | --- |
| O=c1c2cc(Br)ccc2nc2c3ccccc3c(N3CCOCC3)nn12 | > 100 | > 100 | > 100 | > 100 | > 100 |  |  |  |  |  |
| CN(C)CCNc1nn2c(=O)c3cc(F)ccc3nc2c2ccccc12 | 4.62 | 4.68 | 7.49 | 6.6 | 7.92 |  |  |  |  |  |
| O=c1c2cc(F)ccc2nc2c3ccccc3c(NCCCN3CCOCC3)nn12 | 18.8 | 45.1 | 52 | 79.1 | 60.6 |  |  |  |  |  |
| CCOC(=O)CNc1nn2c(=O)c3cc(Br)ccc3nc2c2ccccc12 | > 100 | > 100 | > 100 | > 100 | > 100 |  |  |  |  |  |
| CN(C)CCCNc1nn2c(=O)c3ccccc3nc2c2ccccc12 | 14.5 | 11.5 | 17 | 10.7 | 20.2 | Dose-dependent effect | inactive |  |  |  |
| Cc1ccc2nc3c4ccccc4c(NCCCN4CCOCC4)nn3c(=O)c2c1 | 9.78 | 24.1 | 21.6 | 20.7 | 24.2 |  |  |  |  |  |
| CN(C)CCCNc1nn2c(=O)c3cc(F)ccc3nc2c2ccccc12 | 8.9 | 10.7 | 11.2 | 32.1 | 22.1 |  |  |  |  |  |
| O=c1c2ccccc2nc2c3ccccc3c(NCCCN3CCOCC3)nn12 | 27.9 | 30.5 | 40.2 | 14.5 | 53.8 |  |  |  |  |  |
| CN1CCN(c2nn3c(=O)c4ccccc4nc3c3ccccc23)CC1 | 33.8 | 39.4 | 31.4 | 44.5 | 50.4 |  |  |  |  |  |
| COc1ccc(C2=N[C@H](c3ccc(Cl)cc3)[C@H](c3ccc(Cl)cc3)N2C(=O)N2CCNC(=O)C2)c(OC(C)C)c1 |  |  |  |  |  |  |  | inactive |  |  |
| CC[n+]1c(-c2ccccc2)c2cc(N)ccc2c2ccc(N)cc21 |  |  |  |  |  |  |  |  | Active |  |
| CC(C)N(CCNc1nn2c(=O)c3cc(Br)ccc3nc2c2ccccc12)C(C)C | 12.7 | 11.7 | 13.6 | 10.6 | 11.4 |  |  |  |  |  |
| CCN(CC)CCNc1nn2c(=O)c3cc(Br)ccc3nc2c2ccccc12 | 10.7 | 2.99 | 5.06 | 7.26 | 8.81 |  |  |  |  |  |
| CC[C@@]1(O)C(=O)OCc2c1cc1n(c2=O)Cc2cc3cc(O)ccc3nc2-1 [HYDROXYCAMPTOTHECIN] | 5.53 | 5.52 | 4.91 | 15.2 | 29.2 |  |  |  |  | 71.6 |
| CCCCNc1nn2c(=O)c3cc(Br)ccc3nc2c2ccccc12 | > 100 | > 100 | > 100 | > 100 | > 100 |  |  |  |  |  |
| Cc1ccc2nc3c4ccccc4c(N4CCN(C)CC4)nn3c(=O)c2c1 | 60.5 | 55.2 | 70.6 | 34.2 | 85 |  |  |  |  |  |
| O=c1c2cc(F)ccc2nc2c3ccccc3c(N3CCOCC3)nn12 | > 100 | > 100 | > 100 | > 100 | > 100 |  |  |  |  |  |
| CCOC(=O)CCNc1nn2c(=O)c3cc(Br)ccc3nc2c2ccccc12 | > 100 | > 100 | > 100 | > 100 | > 100 |  |  |  |  |  |

| SMILES | IC50 [1] [µM] | IC50 [2] [µM] | IC50 [3] [µM] | IC50 [4] [µM] | IC50 [5] [µM] | Activity [6] | Activity [7] | Activity [8] | Activity [9] | inhibition in vivo at 6 mg/kg [10] [%] |
| --- | --- | --- | --- | --- | --- | --- | --- | --- | --- | --- |
| CN(C)CCNc1nn2c(=O)c3cc(Cl)ccc3nc2c2ccccc12 | 3.46 | 4.89 | 5.11 | 4.82 | 5.6 |  |  |  |  |  |
| O=c1c2cc(Br)ccc2nc2c3ccccc3c(NCCN3CCCCC3)nn12 | 3.81 | 4.14 | 7.85 | 4.48 | 2.01 |  |  |  |  |  |
| O=c1c2cc(Cl)ccc2nc2c3ccccc3c(NCCCN3CCOCC3)nn12 | 8.85 | 18.3 | 19.9 | 23.1 | 34.6 |  |  |  |  |  |
| O=c1c2cc(Br)ccc2nc2c3ccccc3c(NCCCN3CCOCC3)nn12 | 9.03 | 12.8 | 15.1 | 7.21 | 17.4 |  |  |  |  |  |
| O=c1c2cc(Br)ccc2nc2c3ccccc3c(NCCN3CCCC3)nn12 | 6.43 | 5.21 | 6.84 | 4.15 | 3.71 |  |  |  |  |  |
| CN(C)CCNc1nn2c(=O)c3ccccc3nc2c2ccccc12 | 7.47 | 10.2 | 12.1 | 8.71 | 13 |  |  |  |  |  |
| CN1CCN(c2nn3c(=O)c4cc(Cl)ccc4nc3c3ccccc23)CC1 | 30.7 | 57.6 | 70.4 | 66.1 | > 100 |  |  |  |  |  |
| Cc1ccc2nc3c4ccccc4c(NCCN(C)C)nn3c(=O)c2c1 | 2.12 | 4.97 | 5.69 | 5.65 | 3.41 |  |  |  |  |  |
| CN1CCN(c2nn3c(=O)c4cc(F)ccc4nc3c3ccccc23)CC1 | 34.8 | 51.9 | 77.7 | 26.1 | 44.9 |  |  |  |  |  |
| Cc1ccc2nc3c4ccccc4c(NCCCN(C)C)nn3c(=O)c2c1 | 7.28 | 7.82 | 9.7 | 5.24 | 13.6 |  |  |  |  |  |
| CN(C)CCCNc1nn2c(=O)c3cc(Br)ccc3nc2c2ccccc12 | 3.25 | 2.2 | 5.48 | 3.35 | 7.13 |  |  |  |  |  |
| Cc1ccc2nc3c4ccccc4c(N4CCOCC4)nn3c(=O)c2c1 | > 100 | > 100 | > 100 | > 100 | > 100 |  |  |  |  |  |
| CN1CCN(c2nn3c(=O)c4cc(Br)ccc4nc3c3ccccc23)CC1 | 77 | 41.1 | 43.7 | 40.4 | 73.5 |  |  |  |  |  |
| CN(C)CCCNc1nn2c(=O)c3cc(Cl)ccc3nc2c2ccccc12 | 9.83 | 8.78 | 10.5 | 13.9 | 15.7 |  |  |  |  |  |
| O=c1c2ccccc2nc2c3ccccc3c(N3CCOCC3)nn12 | > 100 | 92.3 | > 100 | > 100 | > 100 |  |  |  |  |  |
| O=c1c2cc(Cl)ccc2nc2c3ccccc3c(N3CCOCC3)nn12 | > 100 | > 100 | > 100 | > 100 | > 100 |  |  |  |  |  |
| O=c1c2cc(Br)ccc2nc2c3ccccc3c(NCCN3CCOCC3)nn12 | 10.8 | 11.3 | 7.85 | 9.9 | 8.8 |  |  |  |  |  |
